{"source": "ChEMBL document CHEMBL2086359", "about": "“Tormentic acid derivatives: synthesis and apoptotic activity” (Eur J Med Chem, 2012)", "key": {"8505C [1]": {"tested_on": "8505C", "assay": "Induction of apoptosis in human 8505C cells assessed as induction of cell death after 24 to 48 hrs by AO/PI exclusion dye assay", "format": "functional, cell-based", "summary_of_the_method": "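About 1×10^6 cells were grown in 25 cm2 flasks to 80% and given compound-loaded medium for 24–48 h, with blank medium as control. Cells were recovered from the supernatant (300 g, 4 °C), washed and resuspended in PBS. They were mixed 1:1 with AO/PI solution and viewed by fluorescence microscopy: green cells were scored as apoptotic, red as necrotic.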"}, "MCF7": {"tested_on": "MCF7", "assay": "Cytotoxicity against human MCF7 cells after 96 hrs by SRB assay", "format": "functional, cell-based", "summary_of_the_method": "(§1)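 Monolayer cultures kept in RPMI 1640 with 10% heat-inactivated FBS and penicillin/streptomycin at 37 °C, 5% CO2. Exponentially growing cells were seeded and treated 24 h later with serial dilutions (0–30 µM) for 96 h, with DMSO or DMF at most 0.5% final. Cells were fixed with 10% TCA at 4 °C and stained with 0.4% SRB for about 30 min. Plates were washed with 1% acetic acid and the dye dissolved in 10 mM Tris base. Absorbance was read at 570 nm and survival taken relative to untreated controls. IC50 was estimated from dose–response curves, averaged from at least 5 independent experiments.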"}, "518A2": {"tested_on": "518A2", "assay": "Induction of apoptosis in human 518A2 cells after 24 to 48 hrs by DNA laddering assay", "format": "functional, cell-based", "summary_of_the_method": "(§2)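 About 1×10^6 cells were grown in 25 cm2 flasks to 80% and exposed to compound-loaded medium for 24–48 h, with blank medium as control. Cells were collected from the supernatant (300 g, 4 °C), washed in PBS and lysed. Lysates were digested with RNase for 2 h at 37 °C, then with proteinase K for 12 h at 50 °C. DNA was run on agarose gel electrophoresis ([…], 2 h).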"}, "[2]": {"assay": "Cytotoxicity against human A253 cells after 96 hrs by SRB assay", "format": "functional, cell-based", "summary_of_the_method": "as §1"}, "NIH3T3": {"tested_on": "NIH3T3", "assay": "Cytotoxicity against mouse NIH/3T3 cells after 96 hrs by SRB assay", "format": "cell-based", "summary_of_the_method": "as §1"}, "8505C [3]": {"tested_on": "8505C", "assay": "Induction of apoptosis in human 8505C cells after 24 to 48 hrs by DNA laddering assay", "format": "functional, cell-based", "summary_of_the_method": "as §2"}, "A549": {"tested_on": "A549", "assay": "Cytotoxicity against human A549 cells after 96 hrs by SRB assay", "format": "functional, cell-based", "summary_of_the_method": "as §1"}, "[4]": {"assay": "Cytotoxicity against human 518A2 cells after 96 hrs by SRB assay", "format": "functional, cell-based", "summary_of_the_method": "as §1"}, "A2780": {"tested_on": "A2780", "assay": "Cytotoxicity against human A2780 cells after 96 hrs by SRB assay", "format": "functional, cell-based", "summary_of_the_method": "as §1"}, "DLD-1": {"tested_on": "DLD-1", "assay": "Cytotoxicity against human DLD1 cells after 96 hrs by SRB assay", "format": "functional, cell-based", "summary_of_the_method": "as §1"}, "8505C [5]": {"tested_on": "8505C", "assay": "Cytotoxicity against human 8505C cells after 96 hrs by SRB assay", "format": "functional, cell-based", "summary_of_the_method": "as §1"}, "[6]": {"assay": "Cytotoxicity against human WW030272 cells after 96 hrs by SRB assay", "format": "cell-based", "summary_of_the_method": "as §1"}, "8505C [7]": {"tested_on": "8505C", "assay": "Induction of apoptosis in human 8505C cells assessed as migration of phosphatidylserine from inner to outer cell membrane at 30 uM after 6 hrs by Annexin V-FITC/PI based FACS analysis", "format": "functional"}}, "note": "Calls of active or inactive are those of the source. The calls are words filed in the database; no cut-off is given here."}
{"compound": "CC1(C)CC[C@]2(C(=O)O)CC[C@]3(C)C(=CC[C@@H]4[C@@]5(C)C[C@@H](O)[C@H](O)C(C)(C)[C@@H]5CC[C@]43C)[C@@H]2C1", "values": [{"measurement": "Activity", "setting": "8505C [1]", "result": "Active"}]}
{"compound": "COC(=O)[C@]12CC[C@@H](C)[C@@](C)(O)[C@H]1C1=CC[C@@H]3[C@@]4(C)C[C@H](O)[C@H](O)C(C)(C)[C@@H]4CC[C@@]3(C)[C@]1(C)CC2", "values": [{"measurement": "IC50", "setting": "MCF7", "result": 22.6, "unit": "µmol"}, {"measurement": "Activity", "setting": "518A2", "result": "Active"}, {"measurement": "IC50", "setting": "[2]", "result": 15.3, "unit": "µmol"}, {"measurement": "IC50", "setting": "NIH3T3", "result": "> 30", "unit": "µmol"}, {"measurement": "Activity", "setting": "8505C [3]", "result": "Active"}, {"measurement": "IC50", "setting": "A549", "result": "> 30", "unit": "µmol"}, {"measurement": "IC50", "setting": "[4]", "result": "> 30", "unit": "µmol"}, {"measurement": "IC50", "setting": "A2780", "result": 18.9, "unit": "µmol"}, {"measurement": "IC50", "setting": "DLD-1", "result": "> 30", "unit": "µmol"}, {"measurement": "IC50", "setting": "8505C [5]", "result": "> 30", "unit": "µmol"}]}
{"compound": "COC(=O)[C@]12CC[C@@H](C)[C@@](C)(O)[C@H]1C1=CC[C@@H]3[C@@]4(C)C[C@@H](OC(C)=O)C(=O)C(C)(C)[C@@H]4CC[C@@]3(C)[C@]1(C)CC2", "values": [{"measurement": "IC50", "setting": "MCF7", "result": 14.8, "unit": "µmol"}, {"measurement": "Activity", "setting": "518A2", "result": "Active"}, {"measurement": "IC50", "setting": "[2]", "result": 18.5, "unit": "µmol"}, {"measurement": "IC50", "setting": "NIH3T3", "result": 25.1, "unit": "µmol"}, {"measurement": "Activity", "setting": "8505C [3]", "result": "Active"}, {"measurement": "IC50", "setting": "A549", "result": 31.3, "unit": "µmol"}, {"measurement": "IC50", "setting": "[4]", "result": 28.9, "unit": "µmol"}, {"measurement": "IC50", "setting": "A2780", "result": 9, "unit": "µmol"}, {"measurement": "IC50", "setting": "DLD-1", "result": 28.2, "unit": "µmol"}, {"measurement": "IC50", "setting": "8505C [5]", "result": "> 30", "unit": "µmol"}]}
{"compound": "C[C@@H]1CC[C@]2(C(=O)O)CC[C@]3(C)C(=CC[C@@H]4[C@@]5(C)C[C@@H](O)[C@H](O)C(C)(C)[C@@H]5CC[C@]43C)[C@@H]2[C@]1(C)O", "note": "[TOMENTIC ACID]", "values": [{"measurement": "IC50", "setting": "MCF7", "result": 32.3, "unit": "µmol"}, {"measurement": "Activity", "setting": "518A2", "result": "Active"}, {"measurement": "IC50", "setting": "[2]", "result": "> 30", "unit": "µmol"}, {"measurement": "IC50", "setting": "NIH3T3", "result": "> 30", "unit": "µmol"}, {"measurement": "IC50", "setting": "[6]", "result": 47.7, "unit": "µmol"}, {"measurement": "Activity", "setting": "8505C [3]", "result": "Active"}, {"measurement": "Activity", "setting": "8505C [7]", "result": "Active"}, {"measurement": "IC50", "setting": "A549", "result": 31, "unit": "µmol"}, {"measurement": "Activity", "setting": "8505C [1]", "result": "Active"}, {"measurement": "IC50", "setting": "[4]", "result": "> 30", "unit": "µmol"}, {"measurement": "IC50", "setting": "A2780", "result": "> 30", "unit": "µmol"}, {"measurement": "IC50", "setting": "DLD-1", "result": 31, "unit": "µmol"}, {"measurement": "IC50", "setting": "8505C [5]", "result": 23.4, "unit": "µmol"}]}
{"compound": "CC(=O)O[C@@H]1C[C@]2(C)[C@H]3CC=C4[C@H]5[C@](C(=O)O)(CC[C@@H](C)[C@@]5(C)O)CC[C@@]4(C)[C@]3(C)CC[C@H]2C(C)(C)[C@H]1OC(C)=O", "values": [{"measurement": "IC50", "setting": "MCF7", "result": 20.4, "unit": "µmol"}, {"measurement": "Activity", "setting": "518A2", "result": "Active"}, {"measurement": "IC50", "setting": "[2]", "result": 27.3, "unit": "µmol"}, {"measurement": "IC50", "setting": "NIH3T3", "result": 32.3, "unit": "µmol"}, {"measurement": "Activity", "setting": "8505C [3]", "result": "Active"}, {"measurement": "IC50", "setting": "A549", "result": "> 30", "unit": "µmol"}, {"measurement": "IC50", "setting": "[4]", "result": "> 30", "unit": "µmol"}, {"measurement": "IC50", "setting": "A2780", "result": 17.6, "unit": "µmol"}, {"measurement": "IC50", "setting": "DLD-1", "result": "> 30", "unit": "µmol"}, {"measurement": "IC50", "setting": "8505C [5]", "result": "> 30", "unit": "µmol"}]}
{"compound": "COC(=O)[C@]12CC[C@@H](C)[C@@](C)(O)[C@H]1C1=CC[C@@H]3[C@@]4(C)C[C@@H](O)C(=O)C(C)(C)[C@@H]4CC[C@@]3(C)[C@]1(C)CC2", "values": [{"measurement": "IC50", "setting": "MCF7", "result": 9.4, "unit": "µmol"}, {"measurement": "Activity", "setting": "518A2", "result": "Active"}, {"measurement": "IC50", "setting": "[2]", "result": 6.8, "unit": "µmol"}, {"measurement": "IC50", "setting": "NIH3T3", "result": 7.7, "unit": "µmol"}, {"measurement": "Activity", "setting": "8505C [3]", "result": "Active"}, {"measurement": "IC50", "setting": "A549", "result": 11.8, "unit": "µmol"}, {"measurement": "IC50", "setting": "[4]", "result": 8.9, "unit": "µmol"}, {"measurement": "IC50", "setting": "A2780", "result": 4.9, "unit": "µmol"}, {"measurement": "IC50", "setting": "DLD-1", "result": 18, "unit": "µmol"}, {"measurement": "IC50", "setting": "8505C [5]", "result": 12.9, "unit": "µmol"}]}
{"compound": "COC(=O)[C@]12CC[C@@H](C)[C@@](C)(O)[C@H]1C1=CC[C@@H]3[C@@]4(C)CC(=O)[C@H](OC(C)=O)C(C)(C)[C@@H]4CC[C@@]3(C)[C@]1(C)CC2", "values": [{"measurement": "IC50", "setting": "MCF7", "result": 8.2, "unit": "µmol"}, {"measurement": "Activity", "setting": "518A2", "result": "Active"}, {"measurement": "IC50", "setting": "[2]", "result": 6.7, "unit": "µmol"}, {"measurement": "IC50", "setting": "NIH3T3", "result": 6.7, "unit": "µmol"}, {"measurement": "Activity", "setting": "8505C [3]", "result": "Active"}, {"measurement": "IC50", "setting": "A549", "result": 7.8, "unit": "µmol"}, {"measurement": "IC50", "setting": "[4]", "result": 5.6, "unit": "µmol"}, {"measurement": "IC50", "setting": "A2780", "result": 4.4, "unit": "µmol"}, {"measurement": "IC50", "setting": "DLD-1", "result": 13.5, "unit": "µmol"}, {"measurement": "IC50", "setting": "8505C [5]", "result": 7, "unit": "µmol"}]}
